From PubChem
sEH inhibitor – soluble epoxide hydrolase (human) inhibition; P34913; recombinant human sEH enzymatic activity assay; inhibition, % at 2 µM; 91,000 compounds, 0.34% hits; in the data active means inhibition above about 80%
Target sequence (P34913 whole entry, looked up): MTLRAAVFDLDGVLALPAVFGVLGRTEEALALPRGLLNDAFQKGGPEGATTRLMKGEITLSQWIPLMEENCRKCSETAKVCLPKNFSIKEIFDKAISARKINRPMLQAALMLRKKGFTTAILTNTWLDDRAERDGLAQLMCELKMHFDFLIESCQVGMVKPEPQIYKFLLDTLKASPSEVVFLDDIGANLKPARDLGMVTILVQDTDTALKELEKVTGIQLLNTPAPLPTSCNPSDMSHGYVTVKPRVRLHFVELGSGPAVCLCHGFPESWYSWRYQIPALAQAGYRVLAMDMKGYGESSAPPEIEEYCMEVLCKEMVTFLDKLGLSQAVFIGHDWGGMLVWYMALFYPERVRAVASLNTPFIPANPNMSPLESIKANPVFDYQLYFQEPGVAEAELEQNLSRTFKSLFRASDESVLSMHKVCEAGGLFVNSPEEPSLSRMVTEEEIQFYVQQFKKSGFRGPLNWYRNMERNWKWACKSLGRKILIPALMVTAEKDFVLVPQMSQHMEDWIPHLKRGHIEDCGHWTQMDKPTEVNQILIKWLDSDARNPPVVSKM
Yeast lifespan up – extends the lifespan of yeast. S. cerevisiae growth with nicotinamide, OD615; deaD strain in restrictive glucose medium. inhibition of the nicotinamide effect, % at 10 µM. 130,000 compounds, 0.68% hits;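 active means inhibition above a set limit, placed 3 SD over the median of all compounds, cut at about 26% in these data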;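 further: 0% = nicotinamide-treated wells and 100% = cells grown without nicotinamide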
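System: Modified budding yeast, DeaD strain | Buffer or medium: Restrictive glucose medium | Also added: 1.5 mM nicotinamide | Doses: 10 µM single point, 0.25% DMSO | Schedule: 48 h compound exposure at 30 °C, humidified | Detection: Absorbance at 615 nm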
sEH activator – soluble epoxide hydrolase (human) activation; P34913; purified human sEH enzymatic activity, activator screen; activation, % at 2 µM; 91,000 compounds, 0.04% hits; AID 717; in the data active means activation above about 37%
SDO1 yeast rescue – compounds rescuing growth of sdo1-depleted yeast, bone marrow failure model; z-score at 10 µM; 140,000 compounds, 0.21% hits; S. cerevisiae sdo1-depleted JHY4D growth rescue, OD600 30 h; hits give high values; pdr5 snq2 efflux-pump mutant strain;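 active means z-score above 3 at both the 24 hr and the 30 hr optical density reads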;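 further: z-score against mean and SD of all compound wells on the same plate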
Yeast growth inh – reduces growth of yeast BB579 in restrictive medium; S. cerevisiae BB579 growth, OD615, 48 h; inhibition, % at 10 µM; 140,000 compounds, 0.51% hits; AID 804;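 active means inhibition above a set limit, 3 SD over the mean compound inhibition, cut at about 44% in these data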
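Material: Saccharomyces cerevisiae DeaD strain BB579, replicative lifespan model yeast; buffer or medium: CSMM-D restrictive synthetic medium containing dextrose (glucose); compound: 10 µM single dose, DMSO 0.25%; timing: 48 h compound exposure at 30 °C after 4 h preincubation; signal: turbidity as optical density at 615 nm; benchmarks: positive control amphotericin B 10 µg/mL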
Measles CPE – protection of cells from measles virus; Measles virus-infected cells, CPE protection, absorbance; protection (pct of control), % at 4 µM; 140,000 compounds, 1.5% hits; AID 841; in the data active means protection mostly above about 24%, no sharp cut-off; inactive means mostly below about 26%
* = called active by the depositor; . = not tested or not shown. A selection: hits, their analogues and other compounds. The true share with any hit is near 3%.

SMILES | sEH inhibitor | Yeast lifespan up | sEH activator | SDO1 yeast rescue | Yeast growth inh | Measles CPE
CN1C(=O)/C(=N/OC(=O)c2ccccc2)c2ccccc21 | -5 | -14 | 8 | -3.1 | 100* | 33
O=C1CC(c2ccc(F)cc2)CC(O)=C1C=NCCN1CCN(C(=O)Nc2ccccc2)CC1 (stereo not drawn) | 24 | 90* | -25 | 0.08 | -36 | 4
O=C(NCC1CCCO1)C(=Cc1cccc([N+](=O)[O-])c1)C(=O)NCC1CCCO1 (stereo not drawn) | . | 8 | . | 1 | -9 | 17
O=C(COC(=O)CCc1nc2ccccc2c(=O)[nH]1)NC(=O)NC1CCCC1 | . | 3 | . | -0.09 | -9 | 20
CC(=O)c1c(C)[nH]c(C(=O)NCCc2cccc(C)c2)c1C | 24 | -8 | -25 | 0.29 | -62 | 5
C=CCn1c(C)cc(C(=O)CSc2nnc(NC(C)C)s2)c1C | 11 | -6 | -7 | -2.5 | -54 | 8
Cc1cc(C)nc(N2CCCC(C(=O)NCCc3ccccc3F)C2)n1 (stereo not drawn) | 34 | -7 | -33 | -0.69 | 3 | 43*
CCOC(=O)CSC1=NC(=O)/C(=C/c2ccc(OC)cc2)S1 | . | 57* | . | -1.7 | -5 | 1
CC(=O)Oc1ccc2c(C)cc(=O)oc2c1 | -18 | -9 | 16 | 0.57 | 0 | 3
CCc1nc2cc(CC(=O)O)ccc2o1 | 1 | -7 | 0 | 1.6 | -15 | 4
O=C(/C=C/c1ccccc1Cl)c1cccnc1 | -10 | -12 | 6 | -2.1 | 7 | 18
CC(=O)c1c(C)oc2c1C(=O)c1ccccc1C2=O | . | -7 | . | -2 | 62* | 11
CC(C)(C)C(=O)Nc1nc(C2CCCN2S(=O)(=O)c2ccc(Cl)cc2)cs1 (stereo not drawn) | -7 | -18 | 1 | -1.8 | -23 | 2
COc1ccccc1N1CCN(Cc2ccsc2)CC1 | 0 | -16 | 2 | 0.54 | -13 | 19
CCCCOc1ccc(C(=O)C(CN2CCOCC2)c2ccccc2)cc1 (stereo not drawn) | -5 | . | 10 | -2.4 | -2 | 41*
COc1ccc(C(C)(C)C)cc1NC(=O)c1cc(S(=O)(=O)N(C)C)ccc1N1CCCC1 | . | 3 | . | -0.29 | -22 | 6
Cc1c(N2C(=O)CS/C2=N\N=C\c2ccc(Br)cc2)c(=O)n(-c2ccccc2)n1C | 0 | -6 | 3 | 0.54 | -18 | 18
CCc1c(C(=O)Nc2cc(C)ccc2OC)[nH]c(C)c1C(C)=O | 15 | -16 | -12 | -2.1 | -52 | 7
Cc1ccc(OCc2nc(-c3ccc(Cl)cc3)n[nH]2)cc1 | 18 | -10 | -14 | -2 | -36 | 33*
Cc1ccc(C)c2[nH]c(=O)c(CN(Cc3ccco3)S(=O)(=O)c3ccc4c(c3)OCCO4)cc12 | 8 | 1 | -9 | -1.1 | -36 | 30
CC(C)CN1C(=O)c2ccc(C(=O)NCc3ccc4c(c3)OCO4)cc2C1=O | 81* | 15 | -82 | 0.86 | -42 | 1
COc1ccc(-c2nc(=S)c3c([nH]2)Oc2ccc(C)cc2C3)cc1O | . | 0 | . | 1 | -55 | 2
Cc1cc(C)cc(CC2CC(=O)N(c3ccc(Cl)cn3)C2=O)c1 (stereo not drawn) | -7 | 43* | 6 | -0.8 | -25 | 12
C=CCOc1ccc(C2N3CC4(CC)CN2CC(CC)(C3)C4=O)cc1 (stereo not drawn) | . | 7 | . | -0.8 | -29 | 6
Cc1cccc(C(C)(C)C)c1OCCn1ccnc1 | -23 | 7 | 21 | -1.8 | -8 | 26*
SMILES | sEH inhibitor | Yeast lifespan up | sEH activator | SDO1 yeast rescue | Yeast growth inh | Measles CPE
O=C(CSc1nc2cc([N+](=O)[O-])ccc2n1-c1ccc(F)cc1)NC1CCS(=O)(=O)C1 (stereo not drawn) | . | -6 | . | -0.06 | -1 | 6
CCSC(C)CC1CC(=O)CC(=O)C1 (stereo not drawn) | . | 18 | . | 0.73 | -18 | 14
Cc1nn(C2CCS(=O)(=O)C2)c(Cl)c1/C=C/C(=O)OCC(=O)c1cc(C)n(-c2ccc(F)cc2)c1C (stereo not drawn) | . | 2 | . | 0.64 | 4 | 46*
CCOc1cccc(C(=O)Nc2ccc3oc(Cc4ccc(Cl)cc4)nc3c2)c1 | 29 | -4 | -27 | -2 | -40 | 33*
COc1ccc(OCCC(=O)OCC(=O)Nc2cccc(Br)c2)cc1 | . | -6 | . | 0.93 | -15 | 41*
Clc1ccc2nnnc(-c3ccccc3)c2c1 | . | 3 | . | -2.3 | 46* | 8
CCN(C(=O)COC(=O)c1cc(-c2cccc3ccccc23)nc2ccccc12)C1CCS(=O)(=O)C1 (stereo not drawn) | . | 4 | . | -0.11 | -46 | 13
CC(C)Oc1ccc(C(=O)NC2(C(F)(F)F)NC(=O)N(CCCc3ccccc3)C2=O)cc1 (stereo not drawn) | . | 2 | . | -0.76 | -43 | 13
Cc1ccc(NC(=O)CN2C(=O)NC(Cc3c[nH]c4ccccc34)C2=O)cc1S(=O)(=O)N1CCCCC1 (stereo not drawn) | . | 3 | . | 0.41 | -30 | 14
Cc1cc(O)c(/C=N/Nc2ccc(Cl)cc2)c(=O)o1 | 3 | -28 | -2 | -2.1 | 97* | 1
O=C(NCCc1ccccc1)c1cc(S(=O)(=O)N2CCOCC2)ccc1F | 10 | -6 | -7 | -1.5 | -16 | 18
O=C(O)CCSc1nnc(SCC(=O)NCC(F)(F)F)s1 | . | 0 | . | 1.5 | -1 | 10
CCCn1c(=O)c(C(=O)NNS(=O)(=O)c2ccc(C)cc2)c(O)c2ccccc21 | . | 21 | . | -1 | -13 | .
CCOC(=O)C1C(=O)NC(SCC(=O)Nc2nccs2)=C(C#N)C1c1ccccc1OCC (stereo not drawn) | 6 | 27* | -1 | -0.56 | -10 | 3
N#CCSc1ncnc2c1cnn2CCO | -7 | -10 | 8 | 0.74 | -32 | 7
Cc1ccc(C)c(NC(=O)c2ccccc2O)c1 | 3 | -17 | -3 | -0.87 | -10 | 27
CC(C)(C)c1ccc(C(=O)CSc2n[nH]c(=O)[nH]c2=O)cc1 | 10 | -14 | -8 | 1 | -63 | 3
COc1ccc(N2CCN(C(=O)c3ccc(NS(=O)(=O)c4cccc(F)c4)cc3)CC2)cc1 | -3 | -11 | 6 | 0.53 | -50 | 19*
Cc1ncoc1C(=O)Nc1cccc(Cl)c1C | -16 | -11 | 20 | -0.21 | -47 | 4
O=C(Nc1ccc(Oc2ccccc2)cc1)c1ccc(Cn2c(=O)[nH]c3ccsc3c2=O)cc1 | . | 5 | . | 1.8 | -36 | 4
N#Cc1c(Nc2ccccc2)c(/C=N/N=C/c2ccccc2)c[nH]c1=O | . | 0 | . | 0.45 | -25 | 26*
COc1ccc(N(C(=O)C(C)C)S(=O)(=O)c2ccc(Cl)cc2)cc1 | 2 | 51* | 2 | -0.48 | -50 | 21
CCCOc1ccc(C(C)=O)cc1CSCCC#N | 8 | -5 | -5 | -0.32 | -11 | 40*
Fc1ccccc1/C=N/NC(=S)Nc1ccc(Cl)cc1Cl | . | 1 | . | -0.53 | -7 | 16
Cc1ccc(S(=O)(=O)Oc2ccc3c(c2)O/C(=C\c2cccnc2)C3=O)cc1 | -5 | 7 | 3 | -2.5 | -62 | 33*
CC(C)(C)C(=O)N1CCN(c2c(Cl)cccc2[N+](=O)[O-])CC1 | 6 | 11 | -3 | -0.83 | -36 | 6
Cc1c(C(=O)NCCC2=CCCCC2)oc2ccc(S(=O)(=O)N3CCOCC3)cc12 | . | -9 | . | -0.95 | -26 | 14
